In ChEMBL document CHEMBL4400579, “Antibacterial Strategy against H. pylori: Inhibition of the Radical SAM Enzyme MqnE in Menaquinone Biosynthesis” (ACS Med Chem Lett, 2019) one finds IC50, Ki and inhibition data, which are given here for four molecules.

The nature of experiment [1]: Antibacterial activity against Campylobacter jejuni ATCC 33560 AS-83-79 measured after 16.4 hrs. The experiment is classed as functional, Campylobacter jejuni subsp. jejuni. A digest of the protocol: (§1)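 Bacterial growth inhibition measured by 96-well plate liquid culture. IC50 values taken as reported for each organism.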
A further experiment relates to Helicobacter pylori. The experiment in a line: Antibacterial activity against Helicobacter pylori 26695 ATCC 700392 measured after 72 hrs. Particulars: 26695 ATCC 700392, 72 h. In kind it is functional, organism-based. The method, boiled down:
as §1

Experiment [2] has as its target T1, Aminodeoxyfutalosine synthase (Thermus thermophilus (strain HB8 / ATCC 27634 / DSM 579), UniProt Q5SK48).
T1 sequence (Q5SK48 whole entry): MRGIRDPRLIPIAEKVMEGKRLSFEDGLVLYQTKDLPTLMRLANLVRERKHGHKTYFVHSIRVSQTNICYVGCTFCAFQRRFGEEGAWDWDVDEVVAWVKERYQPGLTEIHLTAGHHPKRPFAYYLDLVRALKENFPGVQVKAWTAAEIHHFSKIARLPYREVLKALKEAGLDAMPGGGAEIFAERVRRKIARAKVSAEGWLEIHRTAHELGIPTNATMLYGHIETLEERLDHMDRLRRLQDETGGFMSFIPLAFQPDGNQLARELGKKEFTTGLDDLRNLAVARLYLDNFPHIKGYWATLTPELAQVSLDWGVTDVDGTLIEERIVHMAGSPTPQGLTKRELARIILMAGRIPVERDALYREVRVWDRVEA
The experiment in a line: Inhibition of N-terminal His6-tagged Thermus thermophilus HB8 MqnE expressed in Escherichia coli BL21 (DE3) co-expressing [4Fe-4S]2+ cluster using 3-(1-carboxyvinyloxy)benzoic acid as substrate preincubated for 15 mins in presence of SAM and substrate followed by Ti(3+)citrate addition and measured by discontinuous HPLC analysis. The method, boiled down: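 [4Fe-4S]2+-reconstituted T. thermophilus MqnE preincubated with a range of inhibitor concentrations plus excess SAM and substrate 1. Reaction started by reducing the enzyme with Ti(III) citrate. Aminofutalosine formation followed by discontinuous HPLC. Normalized relative initial rates plotted against inhibitor concentration to give IC50. Where IC50 fell within 5-fold of enzyme concentration, Ki fitted with the Morrison tight-binding equation.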

Experiment [3] addresses T2, Aminodeoxyfutalosine synthase (Thermus thermophilus (strain HB8 / ATCC 27634 / DSM 579)) (UniProt Q5SK48).
T2 sequence (whole entry): T1 sequence (Q5SK48 whole entry)
The experiment in a line: Reversible inhibition of N-terminal His6-tagged Thermus thermophilus HB8 MqnE expressed in Escherichia coli BL21 (DE3) co-expressing [4Fe-4S]2+ cluster assessed as restoration of enzyme activity at 2 mM using 3-(1-carboxyvinyloxy)benzoic acid as substrate preincubated for 1 hr in presence of SAM, substrate and Ti(3+)citrate followed by compound washout and subsequent addition of SAM, substrate and Ti(3+)citrate measured after 1 hr by HPLC analysis. A digest of the protocol:
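Reversibility test: MqnE preincubated with inhibitor for 1 h, inhibitor then removed by gel filtration, and enzyme activity compared for restoration.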

The source made the active and inactive calls. The calls are words filed in the database; no cut-off is given here.

As for `CCCCSC[C@H]1CN(Cc2c[nH]c3c(N)ncnc23)C[C@@H]1O`, the IC50 was found to be 1.4 µM in experiment [1] and 0.012 µM with Helicobacter pylori.

With `CN[C@@H]1[C@@H](O)[C@@H](O[C@@H]2[C@@H](O)[C@H](O[C@H]3O[C@H]([C@@H](C)N)CC[C@H]3N)[C@@H](N)C[C@H]2N)OC[C@]1(C)O` [GENTAMICIN C2], the IC50 in experiment [1] is 1.9 µM; with Helicobacter pylori, 0.26 µM.

As to `Nc1ncnc2c1ncn2[C@@H]1O[C@H](CCC(Cc2cccc(C(=O)O)c2)C(=O)O)[C@@H](O)[C@H]1O` (some centres not stated), the IC50 worked out at 839 µM in experiment [2], 83.3 µM in experiment [1] and 16.1 µM with Helicobacter pylori.

As to `C=C(Cc1cccc(C(=O)O)c1)C(=O)O`, the IC50 in experiment [2] is 38.7 µM; in experiment [1] it was 13.6 µM; in the experiment with Helicobacter pylori, 1.8 µM. The Ki in experiment [2] turned out to be 3.1 µM. Further, the inhibition entry in experiment [3] is “Active”.
